Reference: ChEMBL document CHEMBL4414600, “Discovery of a Furanopyrimidine-Based Epidermal Growth Factor Receptor Inhibitor (DBPR112) as a Clinical Candidate for the Treatment of Non-Small Cell Lung Cancer” (J Med Chem, 2019)
Activity calls are given as the source filed them. No cut-off for these calls is given here.

Assays:
[1] = biological target: Serine/threonine-protein kinase 10 (Homo sapiens) (UniProt O94804); test: Binding affinity to wild-type human partial length LOK (E16 to V314 residues) expressed in bacterial expression system assessed as residual binding level at 10000 nM by Kinomescan method relative to control
Sequence of Serine/threonine-protein kinase 10 (Homo sapiens) (O94804 whole entry, looked up, the tested form may be a part): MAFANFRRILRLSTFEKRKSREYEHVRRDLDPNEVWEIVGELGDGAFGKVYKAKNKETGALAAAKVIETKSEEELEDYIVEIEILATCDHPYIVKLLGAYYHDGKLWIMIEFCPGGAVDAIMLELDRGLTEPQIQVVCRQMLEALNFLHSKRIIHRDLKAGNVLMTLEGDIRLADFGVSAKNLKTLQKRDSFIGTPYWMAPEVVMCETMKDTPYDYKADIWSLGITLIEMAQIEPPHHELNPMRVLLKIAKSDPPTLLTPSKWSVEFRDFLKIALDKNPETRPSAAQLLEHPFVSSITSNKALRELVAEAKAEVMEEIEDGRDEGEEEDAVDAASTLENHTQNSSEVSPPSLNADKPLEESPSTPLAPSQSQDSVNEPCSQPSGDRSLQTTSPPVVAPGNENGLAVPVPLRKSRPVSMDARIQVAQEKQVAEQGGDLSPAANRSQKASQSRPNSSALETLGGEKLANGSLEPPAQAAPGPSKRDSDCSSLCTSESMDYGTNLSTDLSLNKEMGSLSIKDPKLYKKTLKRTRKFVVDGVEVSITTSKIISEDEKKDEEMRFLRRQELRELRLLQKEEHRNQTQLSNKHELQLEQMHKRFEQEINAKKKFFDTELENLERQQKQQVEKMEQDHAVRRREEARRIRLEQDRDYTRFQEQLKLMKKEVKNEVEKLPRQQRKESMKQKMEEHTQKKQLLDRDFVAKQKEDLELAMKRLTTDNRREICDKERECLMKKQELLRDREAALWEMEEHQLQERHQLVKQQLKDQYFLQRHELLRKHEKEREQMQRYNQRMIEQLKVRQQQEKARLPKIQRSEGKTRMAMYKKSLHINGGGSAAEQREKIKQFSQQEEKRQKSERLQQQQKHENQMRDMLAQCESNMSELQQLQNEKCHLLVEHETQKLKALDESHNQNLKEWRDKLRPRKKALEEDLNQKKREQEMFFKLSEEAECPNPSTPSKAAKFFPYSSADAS
Summary of the method: (§1)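 KINOMEScan competition binding panel run at 10,000 nM compound, with results expressed as percent of control binding. S(10) is the fraction of non-mutant kinases below 10% of control, out of 395 tested.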

[2] = biological target: STE20-like serine/threonine-protein kinase (Homo sapiens) (UniProt Q9H2G2); test: Binding affinity to wild-type human partial length SLK (S14 to A307 residues) expressed in bacterial expression system assessed as residual binding level at 10000 nM by Kinomescan method relative to control; summary of the method: as §1
Sequence of STE20-like serine/threonine-protein kinase (Homo sapiens) (Q9H2G2 whole entry, looked up, the tested form may be a part): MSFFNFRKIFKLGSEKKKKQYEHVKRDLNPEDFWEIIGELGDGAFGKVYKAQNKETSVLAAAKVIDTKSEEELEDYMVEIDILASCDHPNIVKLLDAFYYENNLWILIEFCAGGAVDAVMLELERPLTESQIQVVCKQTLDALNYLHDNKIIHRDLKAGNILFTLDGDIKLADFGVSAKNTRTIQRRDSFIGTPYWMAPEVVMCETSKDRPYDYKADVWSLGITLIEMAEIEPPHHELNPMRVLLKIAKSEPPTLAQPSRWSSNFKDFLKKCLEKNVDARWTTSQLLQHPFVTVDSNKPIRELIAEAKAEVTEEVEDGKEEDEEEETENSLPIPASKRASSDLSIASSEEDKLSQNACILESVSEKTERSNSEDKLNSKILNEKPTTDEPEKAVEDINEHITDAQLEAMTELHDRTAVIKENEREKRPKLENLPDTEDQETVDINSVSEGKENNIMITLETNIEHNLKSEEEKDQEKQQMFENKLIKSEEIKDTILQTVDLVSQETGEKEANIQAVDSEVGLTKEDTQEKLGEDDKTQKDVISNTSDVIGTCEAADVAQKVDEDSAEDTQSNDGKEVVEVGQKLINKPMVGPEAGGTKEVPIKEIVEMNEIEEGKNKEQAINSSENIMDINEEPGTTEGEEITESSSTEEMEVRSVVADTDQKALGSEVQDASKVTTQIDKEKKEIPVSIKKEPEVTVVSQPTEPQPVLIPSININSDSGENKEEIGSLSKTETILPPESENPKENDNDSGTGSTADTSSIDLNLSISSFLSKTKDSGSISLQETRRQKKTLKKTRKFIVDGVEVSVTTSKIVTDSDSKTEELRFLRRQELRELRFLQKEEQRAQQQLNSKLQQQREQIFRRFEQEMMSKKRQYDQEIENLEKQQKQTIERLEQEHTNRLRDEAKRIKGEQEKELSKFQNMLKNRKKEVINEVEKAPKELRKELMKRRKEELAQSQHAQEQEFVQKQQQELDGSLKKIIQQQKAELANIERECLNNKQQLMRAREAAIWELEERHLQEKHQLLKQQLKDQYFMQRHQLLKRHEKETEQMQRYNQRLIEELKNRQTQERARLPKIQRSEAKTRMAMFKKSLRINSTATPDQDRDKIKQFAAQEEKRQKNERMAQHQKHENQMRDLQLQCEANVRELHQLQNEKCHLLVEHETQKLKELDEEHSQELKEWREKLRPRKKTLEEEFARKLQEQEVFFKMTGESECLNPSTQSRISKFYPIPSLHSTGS

[3] = biological target: T1, Tyrosine-protein kinase TXK (Homo sapiens) (UniProt P42681); test: Binding affinity to wild-type human partial length TXK (L238 to W527 residues) expressed in bacterial expression system assessed as residual binding level at 10000 nM by Kinomescan method relative to control; summary of the method: as §1
T1 sequence (whole entry): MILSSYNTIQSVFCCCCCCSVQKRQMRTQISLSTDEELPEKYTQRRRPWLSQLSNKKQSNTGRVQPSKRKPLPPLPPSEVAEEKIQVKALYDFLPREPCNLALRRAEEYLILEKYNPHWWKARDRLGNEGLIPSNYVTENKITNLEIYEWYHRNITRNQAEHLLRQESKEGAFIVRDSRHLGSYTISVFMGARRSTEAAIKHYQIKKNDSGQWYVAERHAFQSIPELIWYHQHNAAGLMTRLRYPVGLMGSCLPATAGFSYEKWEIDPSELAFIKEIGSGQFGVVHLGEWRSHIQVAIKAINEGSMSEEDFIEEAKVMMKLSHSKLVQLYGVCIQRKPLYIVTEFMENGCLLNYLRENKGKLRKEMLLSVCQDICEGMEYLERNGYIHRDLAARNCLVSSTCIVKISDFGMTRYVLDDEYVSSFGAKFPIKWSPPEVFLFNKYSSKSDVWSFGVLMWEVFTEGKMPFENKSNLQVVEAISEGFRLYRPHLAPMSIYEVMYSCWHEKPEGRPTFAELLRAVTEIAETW

[4] = Toxicity in ICR mouse at 100 mg/kg, po QD for 2 weeks; type: organism-based; conditions: in vivo, 336 h
[5] = tested on: HCC827; test: Antitumor activity against human HCC827 cells xenografted in athymic NU-Fox1nu nude mouse assessed as inhibition of tumor growth at 20 to 50 mg/kg, po dosed via gavage for 5 days/week for 2 consecutive weeks; type: functional, organism-based
Summary of the method: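 Male athymic NU-Fox1nu nude mice, 6–8 weeks old, were inoculated subcutaneously at the left flank with 5x10^6 HCC827 (exon 19 Del E746_A750) cells. Oral gavage began at a mean tumor size of about 500 mm³, in 1% methylcellulose/0.5% Tween 80/98.5% water, once daily on days 1-5 and 8-12. Tumor volume (V = 0.5 a × b², caliper) and body weight were tracked.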

[6] = tested on: NCI-H1975; test: Antitumor activity against human NCI-H1975 cells xenografted in nude BALB/c mouse assessed as inhibition of tumor growth at 50 mg/kg, po QD for 15 days relative to control; type: functional
Summary of the method: (§2)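 H1975 cells were grown in RPMI1640 with 10% heat-inactivated FBS at 37 °C, 5% CO2, and passaged by trypsin-EDTA. 5x10^6 cells in 0.1 ml PBS were injected subcutaneously at the right flank of BALB/c nude mice. Oral QD dosing for 15 days began at a mean tumor size of 147 mm³, n = 5 per group.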

[7] = Toxicity in nude BALB/c mouse xenografted with human NCI-H1975 cells assessed as induction of body weight loss at 50 mg/kg, po QD for 15 days relative to control; type: organism-based; conditions: in vivo, 360 h; summary of the method: as §2
[8] = Toxicity in nude BALB/c mouse xenografted with human NCI-H1975 cells assessed as drug tolerability at 50 mg/kg, po QD for 15 days relative to control; type: organism-based; conditions: in vivo, 360 h; summary of the method: as §2
[9] = Tmax in rat at 23.6 mg/kg, po; type: ADME, organism-based; conditions: in vivo
Summary of the method: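 Rat pharmacokinetics: single IV injection at 5 mg/kg or oral dosing at 20 mg/kg (23.6 mg/kg oral for one compound). Plasma parameters t1/2, CL, Vss, AUC(0-inf), Cmax, Tmax and oral bioavailability F were derived from the concentration–time profiles.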

## CN(C)C/C=C/C(=O)Nc1cccc(-c2c(-c3ccccc3)oc3ncnc(N[C@H](CO)c4ccccc4)c23)c1
[1]
  Activity: < 10%
[2]
  Activity: < 10%
[3]
  Activity: < 10%
[4]
  Activity: Toxic
[5]
  TGI: Active
[6]
  TGI: 34%
[7]
  Activity: Non-Toxic
[8]
  Activity: Non-Toxic
[9]
  Tmax: 3.3 h
